Experimental data reported in publication PMC10149104 (Journal of medicinal chemistry, 2023).
Where a SMILES comes first, the peptide text is derived from it.

Tests used:
[1] = biological target: T1, recombinant human PEPD (Homo sapiens, UniProt P12955); test: Inhibition of recombinant PEPD, alanine release assay; assay type: biochemical
T1 sequence (P12955 1-493): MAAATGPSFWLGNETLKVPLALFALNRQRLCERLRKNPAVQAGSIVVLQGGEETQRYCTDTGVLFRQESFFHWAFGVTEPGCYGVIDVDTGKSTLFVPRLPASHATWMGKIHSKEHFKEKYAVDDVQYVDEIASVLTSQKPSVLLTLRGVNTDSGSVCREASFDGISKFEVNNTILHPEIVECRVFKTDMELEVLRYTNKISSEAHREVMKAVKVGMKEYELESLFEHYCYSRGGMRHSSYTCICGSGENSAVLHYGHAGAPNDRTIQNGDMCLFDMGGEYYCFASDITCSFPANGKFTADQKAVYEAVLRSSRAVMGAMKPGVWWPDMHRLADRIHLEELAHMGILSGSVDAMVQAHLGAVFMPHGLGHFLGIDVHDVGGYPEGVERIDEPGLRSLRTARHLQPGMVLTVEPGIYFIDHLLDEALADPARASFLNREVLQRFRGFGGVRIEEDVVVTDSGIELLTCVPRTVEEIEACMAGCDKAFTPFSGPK

[2] = biological target: recombinant XPNPEP1 (Homo sapiens, UniProt Q9NQW7); test: Inhibition of recombinant XPNPEP1, H-Lys; assay type: biochemical; settings: for XPNPEP1 inhibition (in words): recombinant XPNPEP1
Chain of recombinant XPNPEP1 (Q9NQW7 whole entry): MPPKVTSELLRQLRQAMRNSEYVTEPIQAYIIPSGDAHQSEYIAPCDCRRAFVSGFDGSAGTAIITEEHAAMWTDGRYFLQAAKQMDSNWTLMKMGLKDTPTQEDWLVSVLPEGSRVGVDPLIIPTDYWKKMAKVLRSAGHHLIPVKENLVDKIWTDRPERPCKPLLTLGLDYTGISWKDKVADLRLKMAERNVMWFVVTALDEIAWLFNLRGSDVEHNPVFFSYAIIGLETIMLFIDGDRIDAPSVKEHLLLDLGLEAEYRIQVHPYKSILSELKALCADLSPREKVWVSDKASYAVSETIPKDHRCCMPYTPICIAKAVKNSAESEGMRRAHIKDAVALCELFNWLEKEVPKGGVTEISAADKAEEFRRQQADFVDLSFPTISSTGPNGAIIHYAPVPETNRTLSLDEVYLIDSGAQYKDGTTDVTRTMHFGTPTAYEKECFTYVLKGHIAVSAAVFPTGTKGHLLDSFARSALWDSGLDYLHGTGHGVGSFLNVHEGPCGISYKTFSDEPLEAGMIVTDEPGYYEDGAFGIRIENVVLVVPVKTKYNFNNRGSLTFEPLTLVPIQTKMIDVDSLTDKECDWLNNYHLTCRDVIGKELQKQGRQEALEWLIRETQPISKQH

[3] = Stability in cell culture supernatants; assay type: in vitro ADME
How it was run: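 Test compounds are incubated in conditioned medium collected from MV4;11 cultures for 24 h at 37 °C. Intact compound and the free acid product are then quantified by LC/MS, with species identified by retention time. Values are means ± SEM of three biological replicates.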

[4] = tested on: MV4;11 WT cells; test: CellTiter-Glo cell viability, WT MV4; assay type: cell-based, human; settings: CTG, 24 h
[5] = tested on: MV4;11 CASP1^−/− cells; test: CellTiter-Glo cell viability, CASP1 knockout MV4; assay type: cell-based, human; settings: for Cell death independent of CASP1 in MV4;11 cells (in words): WT and CASP1^−/− MV4;11, CTG, 24 h
How it was run: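 CASP1-knockout MV4;11 cells (generated previously) are grown alongside wild type in RPMI 1640 with 10% FBS at 37 °C in 5% CO2. Cells are plated at 2000 per well in 384-well plates and dosed by pin tool in three-fold dilutions, topping at 100 μM (down to 15.2 nM) or 10 μM (down to 1.5 nM). After 24 h, CellTiter-Glo luminescence is read (2 min shake, 10 min at 25 °C). IC50 values are means ± SEM of three biological replicates.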

[6] = tested on: OCI-AML2 cells; test: PI uptake in OCI-AML2 cells; assay type: cell-based, human; settings: 6.25 μM, compared to CQ31
How it was run: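 OCI-AML2 cells (2 × 10^4 per well, 384-well, RPMI) are treated with 6.25 μM compound, with PI added at 10 μM final. PI fluorescence (Ex/Em 535/617 nm) is recorded at 37 °C every 5 min over 6 h. Signals are baseline-corrected to DMSO vehicle and normalized to the maximum response. Values are means ± SEM of three biological replicates.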

[7] = tested on: DOX-inducible CARD8 E274R mutant THP-1 cells; test: CARD8 E274R mutant NT degradation assay in CARD8^−/− THP-1 cells; assay type: cell-based, human; settings: DOX 100 ng/mL 16 h; VbP 10 μM, CQ31/CQ80 20 μM, VP-OMe 1 mM, MeBs 10 μM; 6 h
How it was run: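 Parental CARD8-knockout THP-1 cells carry a stably integrated doxycycline-inducible CARD8 E274R construct. Cells are grown in RPMI 1640 with L-glutamine and 10% FBS at 37 °C in 5% CO2. They are induced with or without DOX (100 ng/mL, 16 h), then exposed to test compounds for 6 h.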

[8] = biological target: CARD8-DPP9 ternary complex in HEK 293T^CASP1+GSDMD cells (Homo sapiens, UniProt Q86TI2); test: dTAG-based CARD8-DPP9 ternary complex disruption assay; assay type: cell-based; settings: dTAG-13 500 nM; VbP 10 μM, CQ31 20 μM, CQ80 20 μM, VP-OMe 1 mM; 6 h; LDH release
Chain of CARD8-DPP9 ternary complex in HEK 293T^CASP1+GSDMD cells (Q86TI2 whole entry, one chain of several): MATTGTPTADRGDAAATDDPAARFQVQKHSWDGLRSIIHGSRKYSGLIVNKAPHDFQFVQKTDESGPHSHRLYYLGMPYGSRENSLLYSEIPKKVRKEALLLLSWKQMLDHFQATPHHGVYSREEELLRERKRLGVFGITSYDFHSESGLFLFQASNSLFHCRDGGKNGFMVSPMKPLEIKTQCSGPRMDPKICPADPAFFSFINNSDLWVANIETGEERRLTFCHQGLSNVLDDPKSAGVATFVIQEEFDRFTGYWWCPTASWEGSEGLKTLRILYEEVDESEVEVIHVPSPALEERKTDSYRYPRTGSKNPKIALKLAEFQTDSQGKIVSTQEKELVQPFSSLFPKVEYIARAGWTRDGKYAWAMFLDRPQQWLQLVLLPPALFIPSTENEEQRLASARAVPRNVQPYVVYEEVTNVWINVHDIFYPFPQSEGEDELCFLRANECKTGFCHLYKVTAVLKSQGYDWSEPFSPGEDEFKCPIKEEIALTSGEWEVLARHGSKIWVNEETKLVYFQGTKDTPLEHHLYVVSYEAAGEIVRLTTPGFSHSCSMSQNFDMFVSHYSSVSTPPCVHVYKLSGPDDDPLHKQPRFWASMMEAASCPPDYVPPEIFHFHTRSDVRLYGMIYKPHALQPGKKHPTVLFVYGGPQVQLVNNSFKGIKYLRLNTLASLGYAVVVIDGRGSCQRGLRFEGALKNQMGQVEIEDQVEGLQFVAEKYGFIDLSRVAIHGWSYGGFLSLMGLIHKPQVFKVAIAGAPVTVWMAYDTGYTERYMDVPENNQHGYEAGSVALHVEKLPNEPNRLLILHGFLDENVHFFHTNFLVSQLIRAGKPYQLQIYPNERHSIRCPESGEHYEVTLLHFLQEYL

PEPD inhibition (in words) [1] | Structure (SMILES) | Cytotoxicity / activity against MV4;11 cells (in words) [4] | other results
more potent than CQ31 | CC(C)C[C@@H](N)C(O)C(=O)N1CCC[C@H]1C(=O)O (stereo partly drawn) [CQ04, (2S,3R)-3-amino-2-hydroxy-5-methyl-hexanoyl-proline] | – | XPNPEP1 inhibition (in words) [2]: more potent than CQ31
inhibited PEPD and XPNPEP1 similarly | CC(C)C[C@@H](N)[C@H](O)C(=O)N1CCC[C@H]1C(=O)OC(C)(C)C [CQ34, tert-Butyl ((2S,3R)-3-Amino-2-hydroxy-5-methylhexanoyl)-L-pro-linate] | slightly more toxic | Stability in cell culture supernatants (in words) [3]: considerably more stable than CQ31 or CQ94; Time after which completely hydrolyzed [3]: ≤ 8 h; XPNPEP1 inhibition (in words) [2]: inhibited PEPD and XPNPEP1 similarly
– | COC(=O)[C@@H]1C[C@H](O)CN1C(=O)[C@@H](O)[C@H](N)CC(C)C [CQ39, Methyl (2S,4S)-1-((2S,3R)-3-Amino-2-hydroxy-5-methylhexano-yl)-4-hydroxypyrrolidine-2-carboxylate] | completely inactive | –
– | COC(=O)[C@@H]1CCCN1C(=O)[C@@H](O)[C@H](N)Cc1ccccc1 [CQ42, Methyl ((2S,3R)-3-Amino-2-hydroxy-4-phenylbutanoyl)-l-prolinate] | almost completely inactive | –
– | COC(=O)[C@@H]1CCCN1C(=O)[C@@H](O)[C@H](N)C12CC3CC(CC(C3)C1)C2 [CQ47, Methyl ((2S,3R)-3-(Adamantan-1-yl)-3-amino-2-hydroxypropanoyl)-l-prolinate] | almost completely inactive | –
– | CC(C)C[C@@H](N)[C@H](O)C(=O)N1CCC[C@H]1C(N)=O [CQ49, (S)-1-((2S,3R)-3-Amino-2-hydroxy-5-methylhexanoyl)-pyrrolidine-2-carboxamide] | retained similar PEPD/XPNPEP1 inhibition and cytotoxicity as CQ31 | –
very weak PEPD and XPNPEP1 inhibitors | COC(=O)[C@H](CC(C)C)NC(=O)[C@@H](O)[C@H](N)CC(C)C [CQ52, Methyl ((2S,3R)-3-Amino-2-hydroxy-5-methylhexanoyl)-l-leucinate] | – | Cell death independent of CASP1 in MV4;11 cells (in words) [5]: triggered CASP1-independent cell death; XPNPEP1 inhibition (in words) [2]: very weak PEPD and XPNPEP1 inhibitors
– | CC(C)C[C@@H](N)[C@H](O)C(=O)N1CCC[C@H]1CNS(C)(=O)=O [CQ53, N-(((S)-1-((2S,3R)-3-Amino-2-hydroxy-5-methylhexanoyl)-pyrrolidin-2-yl)methyl)methanesulfon-amide] | completely inactive in cells | –
– | CONC(=O)[C@@H]1CCCN1C(=O)[C@@H](O)[C@H](N)CC(C)C [CQ55, (S)-1-((2S,3R)-3-Amino-2-hydroxy-5-methylhexanoyl)-N-methoxypyrrolidine-2-carboxamide] | completely inactive in cells | –
– | COC(=O)[C@@H]1CCCN1C(=O)[C@@H](O)[C@H](N)C1CC1 [CQ62, Methyl ((2S,3R)-3-Amino-3-cyclopropyl-2-hydroxypropanoyl)-l-prolinate] | almost completely inactive | –
very weak PEPD and XPNPEP1 inhibitors | COC(=O)[C@H](Cc1ccccc1)NC(=O)[C@@H](O)[C@H](N)CC(C)C [CQ72, Methyl ((2S,3R)-3-Amino-2-hydroxy-5-methylhexanoyl)-l-phenylalaninate] | – | Cell death independent of CASP1 in MV4;11 cells (in words) [5]: triggered CASP1-independent cell death; XPNPEP1 inhibition (in words) [2]: very weak PEPD and XPNPEP1 inhibitors
retained PEPD inhibition | COC(=O)[C@@H]1CCCN1C(=O)[C@@H](O)[C@H](N)CCCCO [CQ75] | lost cytotoxicity | –
– | CC(C)C[C@@H](N)[C@H](O)C(=O)N1CCCC1 [CQ76, (2S,3R)-3-Amino-2-hydroxy-5-methyl-1-(pyrrolidin-1-yl)hexan-1-one] | abrogated all activity | –
– | COC(=O)[C@@H](NC(=O)[C@@H]1CCCN1C(=O)[C@@H](O)[C@H](N)CC(C)C)C(C)C [CQ78, Methyl ((2S,3R)-3-Amino-2-hydroxy-5-methylhexanoyl)-l-prolyl-l-valinate] | – | Rate of lytic cell death by PI uptake in OCI-AML2 cells [6]: caused more rapid lytic cell death
inhibited PEPD and XPNPEP1 similarly | CC(C)C[C@@H](N)[C@H](O)C(=O)N1CCC[C@H]1C(=O)OC1CCCC1 [CQ94, Cyclopentyl ((2S,3R)-3-Amino-2-hydroxy-5-methylhexanoyl)-L-prolinate] | slightly more toxic | XPNPEP1 inhibition (in words) [2]: inhibited PEPD and XPNPEP1 similarly
– | CC(C)CCNC(=O)[C@@H]1CCCN1C(=O)[C@@H](O)[C@H](N)CC(C)C [CQ95, (S)-1-((2S,3R)-3-Amino-2-hydroxy-5-methylhexanoyl)-N-isopentylpyrrolidine-2-carboxamide] | retained similar PEPD/XPNPEP1 inhibition and cytotoxicity as CQ31 | –
– | CC(C)C[C@@H](N)[C@H](O)C(=O)N1CCC[C@H]1c1nnn[nH]1 [CQ99, (2S,3R)-1-((S)-2-(1H-Tetrazol-5-yl)pyrrolidin-1-yl)-3-amino-2-hydroxy-5-methylhexan-1-one] | completely inactive in cells | –
– | CC(C)C[C@H](NC(=O)[C@@H]1CCCN1C(=O)[C@@H](O)[C@H](N)CC(C)C)C(=O)NCCc1ccccc1 [CQ116, (S)-1-((2S,3R)-3-Amino-2-hydroxy-5-methylhexanoyl)-N-((S)-4-methyl-1-oxo-1-(phenethylamino)pentan-2-yl)pyrrolidine-2-carboxamide] | – | Stability in cell culture supernatants (in words) [3]: completely stable
– | COC(=O)[C@H](CC(C)C)NC(=O)[C@@H](O)[C@H](N)Cc1ccccc1 [MeBs, bestatin methyl ester, reference compound] | – | Cell death independent of CASP1 in MV4;11 cells (in words) [5]: CASP1-independent cell death; Additional cell death in CARD8 E274R assay (NT degradation) [7]: still induce considerably more cell death
– | COC(=O)[C@@H]1CCCN1C(=O)[C@@H](N)C(C)C [VP-OMe, reference compound] (H-Val-Pro-OMe) | – | Pyroptosis after dTAG-13 treatment (ternary complex destabilization) [8]: induce more pyroptosis after dTAG-13 treatment; Additional cell death in CARD8 E274R assay (NT degradation) [7]: did not cause substantially more death
– | C[C@H](NC(=O)[C@@H]1CCCN1C(=O)[C@@H]1CCCN1C(=O)[C@@H](O)[C@H](N)Cc1ccccc1)C(N)=O [apstatin, reference compound] | not cytotoxic at all | IC50 ([5]; read-out: MV4;11 CASP1^−/− IC50, CTG cell viability after 24 h treatment): > 20 µM; IC50 ([2]; read-out: XPNPEP1 IC50 (μM ± SEM), recombinant XPNPEP1, H-Lys(abz)-Pro-Pro-pNA cleavage, means ± SEM of three biological replicates): 18 ± 1.7 µM

Structure (SMILES) | PEPD inhibition (in words) [1] | Cytotoxicity / activity against MV4;11 cells (in words) [4] | other results
CC(C)C[C@H](NC(=O)[C@@H]1CCCN1C(=O)[C@@H](O)[C@H](N)CC(C)C)C(=O)O [CQ92] | more potent inhibitor of both PEPD and XPNPEP1 than CQ80 | – | XPNPEP1 inhibition (in words) [2]: more potent inhibitor of both PEPD and XPNPEP1 than CQ80
